Laboratory results from publication PMC3692342 (International Journal of Nanomedicine, 2013).
Marks after values point to notes of the source that are not given here.

Assays:
ethanol-induced ulcers = assay: Ethanol-induced gastric ulcer in rats; type: in vivo, Sprague Dawley male rats
[1] = Pharmacokinetic study in rabbits; type: in vivo, New Zealand White rabbits
WRL-68 cells = assay: MTT cell viability assay on normal human hepatic cells; conditions: 24 hours, TQNLC concentration based on amount of TQ
Procedure, shortened: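 Human normal liver WRL-68 cells were grown in DMEM with 10% FBS, 100 units/mL penicillin and 0.1 mg/mL streptomycin at 37°C under 5% CO2. They were seeded at 1 × 10^5 cells/mL, held 24 h, then exposed to test compound for 24 h. MTT (2 mg/mL) was added for 1 h and A570 read. Viability is % of untreated absorbance; IC50 is the concentration giving 50% growth loss. Cisplatin served as positive control.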

[2] = oral pretreatment 20 mg/kg 1 h before ethanol
[3] = oral pretreatment 60 mg/Kg 1 h before ethanol
[4] = New Zealand White, rabbit, plasma, ip, 10 mg/kg
[5] = TQ in rabbits, single extravascular (IP) dose of TQNLC(20) 10 mg/kg, n = 3

Compound: COc1ccc2[nH]c([S+]([O-])Cc3ncc(C)c(OC)c3C)nc2c1 (stereo not shown) [Omeprazole]
- PAS-positive mucus versus ulcer control group (in words) (ethanol-induced ulcers; oral 20 mg/kg, PAS staining): more PAS-positive mucus
- Histopathology of stomach versus ulcer control group (in words) (ethanol-induced ulcers; oral 20 mg/kg, hematoxylin and eosin): improved
- I% (inhibition percentage of ulcer area) (ethanol-induced ulcers; [2]): 80.8%
- UA (ulcer area) (ethanol-induced ulcers; [2]): 183 ± 5.8^b mm^2
- pH (gastric juice) (ethanol-induced ulcers; oral pretreatment 20 mg/kg 1 h before ethanol 5 mL/kg): 6.43 ± 0.2^b

Compound: CC1=CC(=O)C(C(C)C)=CC1=O [Thymoquinone, thymoquinone]
- I% (inhibition percentage of ulcer area) (ethanol-induced ulcers; [3]): 89.1%
- Mucus (weight of gastric mucosa) (ethanol-induced ulcers; [3]): 3.24 ± 0.4^d
- UA (ulcer area) (ethanol-induced ulcers; [3]): 112.4 ± 3.2^e mm^2
- pH (gastric juice) (ethanol-induced ulcers; [3]): 6.5 ± 0.3^c
- AUC(0-inf) [1, 4]: 26822 ± 9.4 ng·h/mL
- Cmax [1, 4]: 4810 ± 55.5 ng/mL
- Tmax [1, 4]: 3.96 ± 0.19 h
- half-life [1, 4]: 4.493 ± 0.015 h
- CL (clearance) [1, 5]: 11.8 ± 0.517 mL/min/kg
- Vd (volume of distribution) [1, 5]: 4.32 ± 0.34 L/kg

Compound: N.N.[Cl][Pt][Cl] [cisplatin]
- IC50 (concentration causing 50% loss of cell growth) (WRL-68 cells): 5.1 ± 0.28 µg/mL
